Measured values from ChEMBL document CHEMBL1255375, “Mutational events in cefotaximase extended-spectrum beta-lactamases of the CTX-M-1 cluster involved in ceftazidime resistance” (2008).
In brackets after ≈: the same amount, converted by molar mass.

Experiments:
Escherichia coli [1] = experiment: Antimicrobial activity against Escherichia coli MI1443 harboring P167S and D240G mutations in beta lactamase CTX-M-10 by E-test; assay type: functional
Outline: (§1)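 MICs by E-test. Host is E. coli MI1443 carrying an artificial blaCTX-M derivative made by PCR and cloned into pBGS18- (EcoRI/PstI). Transformants were selected on kanamycin 50 µg/ml and the mutation was confirmed by sequencing. Agents tested: cefotaxime, ceftazidime, cefepime, cefuroxime and amoxicillin-clavulanate.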

Escherichia coli [2] = experiment: Antimicrobial activity against Escherichia coli MI1443 harboring V27A, Q38R, A77V mutations in beta lactamase CTX-M-3 by E-test; assay type: functional; outline: as §1
Escherichia coli [3] = experiment: Antimicrobial activity against Escherichia coli MI1443 harboring V27A, Q38R, N106S and D240G mutations in beta lactamase CTX-M-3 by E-test; assay type: functional
Outline: (§2)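 E-test MICs on E. coli MI1443 carrying artificial blaCTX-M derivatives. Each gene was cloned into pBGS18– at EcoRI/PstI, transformed into MI1443, selected with kanamycin 50 µg/ml, and sequenced to confirm the mutation. Agents: cefotaxime, ceftazidime, cefepime, cefuroxime, amoxicillin-clavulanate.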

Escherichia coli [4] = experiment: Antimicrobial activity against Escherichia coli MI1443 harboring V27A and Q38R mutations in beta lactamase CTX-M-10 by E-test; assay type: functional; outline: as §2
Escherichia coli [5] = experiment: Antimicrobial activity against Escherichia coli GB20 harboring V27A, Q38R, P167S mutation in beta lactamase CTX-M-3 by broth microdilution method; assay type: functional
Escherichia coli [6] = experiment: Antimicrobial activity against Escherichia coli GB20 harboring V27A, Q38R, A77V, P167S mutation in beta lactamase CTX-M-3 by broth microdilution method; assay type: functional
Escherichia coli [7] = experiment: Antimicrobial activity against Escherichia coli MI1443 harboring V27A, Q38R, N106S mutations in beta lactamase CTX-M-3 by E-test; assay type: functional; outline: as §1
Escherichia coli [8] = experiment: Antimicrobial activity against Escherichia coli GB20 harboring P167S mutation in beta lactamase CTX-M-10 by broth microdilution method; assay type: functional
Escherichia coli [9] = experiment: Antimicrobial activity against Escherichia coli MI1443 harboring A77V and D240G mutations in beta lactamase CTX-M-10 by E-test; assay type: functional; outline: as §2
Escherichia coli [10] = experiment: Antimicrobial activity against Escherichia coli MI1443 harboring N106S and D240G mutations in beta lactamase CTX-M-10 by E-test; assay type: functional; outline: as §2
Escherichia coli [11] = experiment: Antimicrobial activity against Escherichia coli MI1443 harboring N106S and P167S mutations in beta lactamase CTX-M-10 by E-test; assay type: functional; outline: as §2
Escherichia coli [12] = experiment: Antimicrobial activity against Escherichia coli MI1443 harboring A77V and P167S mutations in beta lactamase CTX-M-10 by E-test; assay type: functional; outline: as §2
Escherichia coli [13] = experiment: Antimicrobial activity against Escherichia coli GB20 harboring V27A, Q38R mutations in beta lactamase CTX-3 by broth microdilution method; assay type: functional
Escherichia coli [14] = experiment: Antimicrobial activity against Escherichia coli MI1443 harboring V27A, Q38R, P167S and D240G mutations in beta lactamase CTX-M-3 by E-test; assay type: functional; outline: as §1
Escherichia coli [15] = experiment: Antimicrobial activity against Escherichia coli GB20 harboring V27A, Q38R, A77V, N114D, A140S, D288N mutations in beta lactamase CTX-M-1 by broth microdilution method; assay type: functional
Escherichia coli [16] = experiment: Antimicrobial activity against Escherichia coli GB20 harboring V27A, Q38R, A77V, N114D, A140S, P167S, D288N mutations in beta lactamase CTX-M-1 by broth microdilution method; assay type: functional
Escherichia coli [17] = experiment: Antimicrobial activity against Escherichia coli MI1443 harboring V27A, Q38R, A77V and D240G mutations in beta lactamase CTX-M-3 by E-test; assay type: functional; outline: as §2
Escherichia coli [18] = experiment: Antimicrobial activity against Escherichia coli MI1443 harboring V27A, Q38R, N106S and P167S mutations in beta lactamase CTX-M-3 by E-test; assay type: functional; outline: as §1
Escherichia coli [19] = experiment: Antimicrobial activity against Escherichia coli GB20 harboring D240G mutation in beta lactamase CTX-M-10 by broth microdilution method; assay type: functional
Escherichia coli [20] = experiment: Antimicrobial activity against Escherichia coli MI1443 harboring N106S mutation in beta lactamase CTX-M-10 by E-test; assay type: functional; outline: as §2
Escherichia coli [21] = experiment: Antimicrobial activity against beta lactamase CTX-M-10 producing Escherichia coli MI1443 by broth microdilution
Escherichia coli [22] = experiment: Antimicrobial activity against Escherichia coli MI1443 harboring V27A, Q38R, A77V, N114D, A140S, D240G, D288N mutations in beta lactamase CTX-M-32 by broth microdilution method; assay type: functional
Escherichia coli [23] = experiment: Antimicrobial activity against Escherichia coli MI1443 harboring A77V mutation in beta lactamase CTX-M-10 by E-test; assay type: functional; outline: as §1
Escherichia coli [24] = experiment: Antimicrobial activity against beta lactamase CTX-M-10 producing Escherichia coli GB20 by broth microdilution method; assay type: functional
Escherichia coli [25] = experiment: Antimicrobial activity against Escherichia coli GB20 harboring V27A, Q38R, A77V, N114D, A140S, P167T, D288N mutations in beta lactamase CTX-M-1 by broth microdilution method; assay type: functional
Escherichia coli [26] = experiment: Antimicrobial activity against Escherichia coli MI1443 harboring V27A, Q38R, D240G mutations in beta lactamase CTX-M-15 by broth microdilution method; assay type: functional

In the case of `CO/N=C(\C(=O)N[C@@H]1C(=O)N2C(C(=O)[O-])=C(C[N+]3(C)CCCC3)CS[C@H]12)c1csc(N)n1` [CEFEPIME], the MIC (Escherichia coli [1]) is reported as less than 0.25 µg/mL, the MIC (Escherichia coli [2]) is reported as 1.5 µg/mL (≈ 3.12 µM) and the MIC (Escherichia coli [3]) is reported as 8 µg/mL (≈ 16.6 µM). The MIC (Escherichia coli [4]) was 32 µg/mL (≈ 66.6 µM), the MIC (Escherichia coli [5]) was 0.5 µg/mL (≈ 1.04 µM) and the MIC (Escherichia coli [6]) was 0.25 µg/mL (≈ 0.52 µM). For the same compound, the MIC (Escherichia coli [7]) was 1.5 µg/mL (≈ 3.12 µM), the MIC (Escherichia coli [8]) was 1 µg/mL (≈ 2.08 µM) and the MIC (Escherichia coli [9]) was 32 µg/mL (≈ 66.6 µM). For the same compound, the MIC (Escherichia coli [10]) was 4 µg/mL (≈ 8.32 µM), the MIC (Escherichia coli [11]) was 1 µg/mL (≈ 2.08 µM) and the MIC (Escherichia coli [12]) was 1 µg/mL (≈ 2.08 µM). The MIC (Escherichia coli [13]) was 32 µg/mL (≈ 66.6 µM), the MIC (Escherichia coli [14]) was 0.5 µg/mL (≈ 1.04 µM) and the MIC (Escherichia coli [15]) was 128 µg/mL (≈ 266 µM). The MIC (Escherichia coli [16]) was 4 µg/mL (≈ 8.32 µM), the MIC (Escherichia coli [17]) was 4 µg/mL (≈ 8.32 µM) and the MIC (Escherichia coli [18]) was 1.5 µg/mL (≈ 3.12 µM). For the same compound, the MIC (Escherichia coli [19]) was 4 µg/mL (≈ 8.32 µM), the MIC (Escherichia coli [20]) was 1 µg/mL (≈ 2.08 µM) and the MIC (Escherichia coli [21]) was 32 µg/mL (≈ 66.6 µM). It also gave an MIC (Escherichia coli [22]) of 4 µg/mL (≈ 8.32 µM), an MIC (Escherichia coli [23]) of 128 µg/mL (≈ 266 µM) and an MIC (Escherichia coli [24]) of 32 µg/mL (≈ 66.6 µM). It also gave an MIC (Escherichia coli [25]) of 4 µg/mL (≈ 8.32 µM) and an MIC (Escherichia coli [26]) of 1 µg/mL (≈ 2.08 µM).
With `CO/N=C(\C(=O)N[C@@H]1C(=O)N2C(C(=O)O)=C(COC(C)=O)CS[C@H]12)c1csc(N)n1` [CEFOTAXIME] the MIC (Escherichia coli [1]) was 4 µg/mL (≈ 8.78 µM), the MIC (Escherichia coli [2]) was 128 µg/mL (≈ 281 µM) and the MIC (Escherichia coli [3]) was no less than 256 µg/mL. The MIC (Escherichia coli [4]) was 256 µg/mL (≈ 562 µM), the MIC (Escherichia coli [5]) was 1 µg/mL (≈ 2.2 µM) and the MIC (Escherichia coli [6]) was 4 µg/mL (≈ 8.78 µM). For the same compound, the MIC (Escherichia coli [7]) was 3 µg/mL (≈ 6.59 µM), the MIC (Escherichia coli [8]) was 1 µg/mL (≈ 2.2 µM) and the MIC (Escherichia coli [9]) was no less than 256 µg/mL. The MIC (Escherichia coli [10]) was 64 µg/mL (≈ 141 µM), the MIC (Escherichia coli [11]) was 2 µg/mL (≈ 4.39 µM) and the MIC (Escherichia coli [12]) was 4 µg/mL (≈ 8.78 µM). The MIC (Escherichia coli [13]) was 256 µg/mL (≈ 562 µM), the MIC (Escherichia coli [14]) was 1.5 µg/mL (≈ 3.29 µM) and the MIC (Escherichia coli [15]) was no less than 256 µg/mL. The MIC (Escherichia coli [16]) was 16 µg/mL (≈ 35.1 µM), the MIC (Escherichia coli [17]) was no less than 256 µg/mL and the MIC (Escherichia coli [18]) was 3 µg/mL (≈ 6.59 µM). It also gave an MIC (Escherichia coli [19]) of no less than 256 µg/mL, an MIC (Escherichia coli [20]) of 2 µg/mL (≈ 4.39 µM) and an MIC (Escherichia coli [21]) of 256 µg/mL (≈ 562 µM). It also gave an MIC (Escherichia coli [22]) of 256 µg/mL (≈ 562 µM), an MIC (Escherichia coli [23]) of no less than 256 µg/mL and an MIC (Escherichia coli [24]) of 256 µg/mL (≈ 562 µM). For the same compound, the MIC (Escherichia coli [25]) was 16 µg/mL (≈ 35.1 µM) and the MIC (Escherichia coli [26]) was 128 µg/mL (≈ 281 µM).
For `CC(C)(O/N=C(\C(=O)N[C@@H]1C(=O)N2C(C(=O)[O-])=C(C[n+]3ccccc3)CS[C@H]12)c1csc(N)n1)C(=O)O` [CEFTAZIDIME], the MIC (Escherichia coli [1]) was 4 µg/mL (≈ 7.32 µM), the MIC (Escherichia coli [2]) was 1 µg/mL (≈ 1.83 µM) and the MIC (Escherichia coli [3]) was 2 µg/mL (≈ 3.66 µM). It also gave an MIC (Escherichia coli [4]) of 1 µg/mL (≈ 1.83 µM), an MIC (Escherichia coli [5]) of 32 µg/mL (≈ 58.5 µM) and an MIC (Escherichia coli [6]) of 32 µg/mL (≈ 58.5 µM). The MIC (Escherichia coli [7]) was 0.5 µg/mL (≈ 0.915 µM), the MIC (Escherichia coli [8]) was 32 µg/mL (≈ 58.5 µM) and the MIC (Escherichia coli [9]) was 8 µg/mL (≈ 14.6 µM). For the same compound, the MIC (Escherichia coli [10]) was 2 µg/mL (≈ 3.66 µM), the MIC (Escherichia coli [11]) was 16 µg/mL (≈ 29.3 µM) and the MIC (Escherichia coli [12]) was 64 µg/mL (≈ 117 µM). The MIC (Escherichia coli [13]) was 1 µg/mL (≈ 1.83 µM), the MIC (Escherichia coli [14]) was 8 µg/mL (≈ 14.6 µM) and the MIC (Escherichia coli [15]) was 4 µg/mL (≈ 7.32 µM). It also gave an MIC (Escherichia coli [16]) of 256 µg/mL (≈ 468 µM), an MIC (Escherichia coli [17]) of 2 µg/mL (≈ 3.66 µM) and an MIC (Escherichia coli [18]) of 32 µg/mL (≈ 58.5 µM). For the same compound, the MIC (Escherichia coli [19]) was 16 µg/mL (≈ 29.3 µM), the MIC (Escherichia coli [20]) was 0.5 µg/mL (≈ 0.915 µM) and the MIC (Escherichia coli [21]) was 1 µg/mL (≈ 1.83 µM). It also gave an MIC (Escherichia coli [22]) of 2 µg/mL (≈ 3.66 µM), an MIC (Escherichia coli [23]) of 8 µg/mL (≈ 14.6 µM) and an MIC (Escherichia coli [24]) of 1 µg/mL (≈ 1.83 µM). It also gave an MIC (Escherichia coli [25]) of 256 µg/mL (≈ 468 µM) and an MIC (Escherichia coli [26]) of 2 µg/mL (≈ 3.66 µM).
Compound `CO/N=C(\C(=O)N[C@@H]1C(=O)N2C(C(=O)O)=C(COC(N)=O)CS[C@H]12)c1ccco1` [CEFUROXIME] has an MIC (Escherichia coli [5]) of 128 µg/mL (≈ 302 µM), an MIC (Escherichia coli [6]) of 64 µg/mL (≈ 151 µM) and an MIC (Escherichia coli [8]) of 32 µg/mL (≈ 75.4 µM). It also gave an MIC (Escherichia coli [12]) of 64 µg/mL (≈ 151 µM), an MIC (Escherichia coli [21]) of no less than 256 µg/mL and an MIC (Escherichia coli [24]) of no less than 256 µg/mL.
